Laboratory results as given in ChEMBL document CHEMBL1122347, “synthesis and antihypertensive activity of 2-sulfonamido- and 2-sulfamido-1,3,4,6,7,11b alpha-hexahydro-2H-benzo[a]quinolizines” (1983).
“And” between values parts separate entries of the source, which are not always exact repeats. Equal values may be shown once. The source made the active and inactive calls. The calls are words filed in the database; no cut-off is given here.

What was measured:
[1] = tested on: Rattus norvegicus; assay: Antihypertensive activity in DOCA/saline rat dosed at 50 mg/kg, administered perorally expressed as percent rise in heart rate after 6 h; NS is not significant; format: functional, organism-based; set-up: dose 50 mg/kg
In short: (§1)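 Hypertensive rats were kept only if systolic pressure was at least 155 mmHg, in groups of four. They were dosed orally in 0.5% (hydroxypropyl)methylcellulose/0.9% saline vehicle (10 mL/kg), with a vehicle-alone control. Systolic pressure was measured by tail-cuff with a pneumatic pulse transducer in 37 °C housing before dosing and at 2, 6 and 24 h. Heart rate was taken from pulse traces. Means ± SE; ANOVA against control, p > 0.05 nonsignificant.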

[2] = tested on: Rattus norvegicus; assay: Antihypertensive activity in DOCA/saline rat dosed at 50 mg/kg, administered perorally expressed as percent rise in heart rate after 2 h; format: functional; conditions: route oral; in short: as §1
[3] = tested on: Rattus norvegicus; assay: Antihypertensive activity in DOCA/saline rat dosed at 50 mg/kg, administered perorally expressed as percent fall in blood pressure after 6 h; format: functional; conditions: route oral; in short: as §1
[4] = tested on: Rattus norvegicus; assay: Antihypertensive activity in DOCA/saline rat dosed at 50 mg/kg, administered perorally expressed as percent fall in blood pressure after 2 h; format: functional; conditions: route oral; in short: as §1
[5] = tested on: Rattus norvegicus; assay: Antihypertensive activity in DOCA/saline rat dosed at 50 mg/kg, po expressed as percent rise in heart rate after 6 h; NS is not significant; format: functional, organism-based; set-up: dose 50 mg/kg; in short: as §1
[6] = tested on: Rattus norvegicus; assay: Antihypertensive activity in DOCA/saline rat dosed at 50 mg/kg, po expressed as percent fall in blood pressure after 2 h; format: functional; in short: as §1
[7] = tested on: Rattus norvegicus; assay: Antihypertensive activity in DOCA/saline rat dosed at 50 mg/kg, po expressed as percent rise in heart rate after 2 h; format: functional; in short: as §1
[8] = tested on: Rattus norvegicus; assay: Antihypertensive activity in DOCA/saline rat dosed at 50 mg/kg, po expressed as percent fall in blood pressure after 6 h; NS is not significant; format: functional, organism-based; set-up: dose 50 mg/kg; in short: as §1
[9] = tested on: Rattus norvegicus; assay: (§2) Antihypertensive activity in DOCA/saline rat dosed at 50 mg/kg, administered perorally expressed as percent rise in heart rate after 2 h; NS is not significant; format: functional, organism-based; set-up: dose 50 mg/kg; in short: as §1
[10] = tested on: Rattus norvegicus; assay: Antihypertensive activity in DOCA/saline rat dosed at 50 mg/kg, administered perorally expressed as percent fall in blood pressure after 6 h; NS is not significant; format: functional, organism-based; set-up: dose 50 mg/kg; in short: as §1
[11] = tested on: Rattus norvegicus; assay: Antihypertensive activity in DOCA/saline rat dosed at 50 mg/kg, administered perorally expressed as percent fall in blood pressure after 2 h; NS is not significant; format: functional, organism-based; set-up: dose 50 mg/kg; in short: as §1
[12] = tested on: Rattus norvegicus; assay: Antihypertensive activity in DOCA/saline rat dosed at 50 mg/kg, administered perorally expressed as percent rise in heart rate after 6 h; NS is not significant,; format: functional, organism-based; set-up: dose 50 mg/kg; in short: as §1
[13] = tested on: Rattus norvegicus; assay: Antihypertensive activity in DOCA/saline rat dosed at 50 mg/kg administered perorally expressed as percent rise in heart rate after 2 h; NS is not significant; format: functional, organism-based; set-up: dose 50 mg/kg; in short: as §1
[14] = tested on: Rattus norvegicus; assay: Antihypertensive activity in DOCA/saline rat dosed at 25 mg/kg, administered perorally expressed as percent rise in heart rate after 6 h; NS is not significant; format: functional, organism-based; set-up: dose 25 mg/kg; in short: as §1
[15] = tested on: Rattus norvegicus; assay: Antihypertensive activity in DOCA/saline rat dosed at 50 mg/kg, administered perorally expressed as percent rise in heart rate after 2 h; NS is not significant,; format: functional, organism-based; set-up: dose 50 mg/kg; in short: as §1
[16] = tested on: Rattus norvegicus; assay: Antihypertensive activity in DOCA/saline rat dosed at 10mg/kg, administered perorally expressed as percent rise in heart rate after 2 h; format: functional; in short: as §1
[17] = tested on: Rattus norvegicus; assay: Antihypertensive activity in DOCA/saline rat dosed at 10 mg/kg, administered perorally expressed as percent fall in blood pressure after 2 h; format: functional; conditions: route oral; in short: as §1
[18] = tested on: Rattus norvegicus; assay: Antihypertensive activity in DOCA/saline rat dosed at 25 mg/kg, po administered perorally expressed as percent rise in heart rate after 2 h; NS is not significant; format: functional, organism-based; set-up: dose 25 mg/kg; in short: as §1
[19] = tested on: Rattus norvegicus; assay: Antihypertensive activity in DOCA/saline rat dosed at 10 mg/kg, administered perorally expressed as percent rise in heart rate after 6 h; NS is not significant; format: functional, organism-based; set-up: dose 10 mg/kg; in short: as §1
[20] = tested on: Rattus norvegicus; assay: Antihypertensive activity in DOCA/saline rat dosed at 25 mg/kg, administered perorally expressed as percent fall in blood pressure after 6 h; format: functional; conditions: route oral; in short: as §1
[21] = tested on: Rattus norvegicus; assay: Antihypertensive activity in DOCA/saline rat dosed at 25 mg/kg, administered perorally expressed as percent fall in blood pressure after 2 h; format: functional; conditions: route oral; in short: as §1
[22] = tested on: Rattus norvegicus; assay: Antihypertensive activity in DOCA/saline rat dosed at 10 mg/kg, administered perorally expressed as percent fall in blood pressure after 6 h; NS is not significant; format: functional, organism-based; set-up: dose 10 mg/kg; in short: as §1
[23] = tested on: Rattus norvegicus; assay: Antihypertensive activity in DOCA/saline rat dosed at 25 mg/kg, administered perorally expressed as percent fall in blood pressure after 6 h; NS is not significant; format: functional, organism-based; set-up: dose 25 mg/kg; in short: as §1
[24] = tested on: Rattus norvegicus; assay: Antihypertensive activity in DOCA/saline rat dosed at 25 mg/kg, administered perorally expressed as percent rise in heart rate after 2 h; NS is not significant; format: functional, organism-based; set-up: dose 25 mg/kg; in short: as §1
[25] = tested on: Rattus norvegicus; assay: Antihypertensive activity in DOCA/saline rat dosed at 25 mg/kg, administered perorally expressed as percent fall in blood pressure after 2 h; NS is not significant; format: functional, organism-based; set-up: dose 25 mg/kg; in short: as §1
[26] = tested on: Rattus norvegicus; assay: Antihypertensive activity in DOCA/saline rat dosed at 50 mg/kg, administered perorally expressed as percent rise in heart rate after 6 h; format: functional; conditions: route oral; in short: as §1
[27] = tested on: Rattus norvegicus; assay: Antihypertensive activity in DOCA/saline rat dosed at 50 mg/kg, po administered perorally expressed as percent rise in heart rate after 2 h; format: functional; in short: as §1
[28] = species on record: Rattus norvegicus; conditions: Heart, 2 mg/kg
[29] = species on record: Rattus norvegicus; conditions: 2 mg/kg
[30] = tested on: Rattus norvegicus; assay: Antihypertensive activity in DOCA/saline rat dosed at 25 mg/kg, po administered perorally expressed as percent rise in heart rate after 6 h; NS is not significant; format: functional, organism-based; set-up: dose 25 mg/kg; in short: as §1
[31] = tested on: Rattus norvegicus; assay: as §2; format: functional, organism-based; set-up: dose 50 mg/kg; in short: as §1; remark: listed apart in the source
[32] = tested on: Rattus norvegicus; assay: Antihypertensive activity in DOCA/saline rat dosed at 10 mg/kg, administered perorally expressed as percent fall in blood pressure after 2 h; NS is not significant; format: functional, organism-based; set-up: dose 10 mg/kg; in short: as §1
[33] = tested on: Rattus norvegicus; assay: Antihypertensive activity in DOCA/saline rat dosed at 10mg/kg, administered perorally expressed as percent fall in blood pressure after 6 h; NS is not significant; format: functional, organism-based; in short: as §1

Compound | Rise HR [1] | Decrease in blood pressure [3] [%] | Decrease in blood pressure [4] [%] | Rise HR [9] | Decrease in blood pressure [10] | Decrease in blood pressure [11] | further results
COc1cc2c(cc1OC)[C@@H]1C[C@H](NS(C)(=O)=O)CCN1CC2.Cl | inactive | 35 | 44 |  |  |  | Rise HR [2]: 16%
CNS(=O)(=O)N[C@@H]1CCN2CCc3ccccc3[C@@H]2C1.Cl | inactive | 18 | 35 |  |  |  | Rise HR [2]: 23%
Cc1ccc(N(CC2=NCCN2)c2cccc(O)c2)cc1 [PHENTOLAMINE] |  |  |  |  |  |  | Rise HR [5]: inactive; Decrease in blood pressure [6]: 36%; Rise HR [7]: 23%; Decrease in blood pressure [8]: inactive
CN([C@@H]1CCN2CCc3ccccc3[C@@H]2C1)S(C)(=O)=O | inactive |  |  | inactive | inactive | inactive | 
CS(=O)(=O)N[C@H]1CCN2CCc3ccccc3[C@@H]2C1 |  |  |  |  | inactive | inactive | Rise HR [12]: inactive; Rise HR [13]: inactive
CN(C)S(=O)(=O)N[C@@H]1CCN2CCc3ccccc3[C@@H]2C1.Cl | inactive | 31 | 45 | inactive |  |  | 
O=S(=O)(N[C@@H]1CCN2CCc3ccccc3[C@@H]2C1)c1ccccc1 | inactive |  |  | inactive | inactive | inactive | 
CS(=O)(=O)N[C@@H]1CCN2CCc3ccc(Cl)cc3[C@@H]2C1 | inactive |  |  | inactive | inactive | inactive | 
O=S(=O)(Nc1ccccc1)N[C@@H]1CCN2CCc3ccccc3[C@@H]2C1 | inactive |  |  | inactive | inactive | inactive | 
CS(=O)(=O)N[C@@H]1CCN2CCc3ccccc3[C@@H]2C1.Cl |  | 68 | 53 |  |  |  | Rise HR [14]: inactive; Increase in heart rate [15]: Not significant; Increase in heart rate [1]: inactive; Rise HR [16]: 39%; Decrease in blood pressure [17]: 28%; Rise HR [18]: inactive; Rise HR [19]: inactive; Decrease in blood pressure [20]: 50%; Decrease in blood pressure [21]: 50%; Decrease in blood pressure [22]: inactive
Cl.O=S(=O)(N[C@H]1CCN2CCc3ccccc3[C@@H]2C1)c1ccccc1 | inactive | 18 |  | inactive |  | inactive | 
CCS(=O)(=O)N(C)[C@@H]1CCN2CCc3ccccc3[C@@H]2C1.Cl |  |  |  |  |  |  | Rise HR [14]: inactive; Decrease in blood pressure [23]: inactive; Rise HR [24]: inactive; Decrease in blood pressure [21]: 36%
CCCS(=O)(=O)N(C)[C@@H]1CCN2CCc3ccccc3[C@@H]2C1.Cl |  |  | 38 |  | inactive |  | Rise HR [14]: inactive; Decrease in blood pressure [25]: inactive; Rise HR [26]: 21%; Rise HR [27]: 15%; Decrease in blood pressure [23]: inactive; Rise HR [24]: inactive
Cl.O=S(=O)(N[C@@H]1CCN2CCc3ccccc3[C@@H]2C1)N1CCCC1 | inactive |  |  |  | inactive | inactive | Rise HR [2]: 22%
COc1cc2c(cc1OC)[C@@H]1C[C@H](NS(N)(=O)=O)CCN1CC2.Cl | inactive |  | 22 | inactive | inactive |  | 
CCCS(=O)(=O)N[C@@H]1CCN2CCc3ccccc3[C@@H]2C1.Cl | inactive | 46 | 28 |  |  |  | Rise HR [2]: 14%
NNc1nncc2ccccc12 |  |  |  |  |  |  | Rise HR [28]: inactive; Decrease in blood pressure [29]: inactive
CCN(CC)S(=O)(=O)N[C@@H]1CCN2CCc3ccccc3[C@@H]2C1.Cl | inactive |  | 29 | inactive | inactive |  | 
CCS(=O)(=O)N[C@H]1CCN2CCc3ccccc3[C@@H]2C1 | inactive |  |  | inactive | inactive | inactive | 
CCS(=O)(=O)N[C@@H]1CCN2CCc3ccccc3[C@@H]2C1.Cl |  | 43 |  | inactive |  |  | Rise HR [26]: 22%; Rise HR [12]: inactive; Decrease in blood pressure ([4]; 50 mg/kg): 56% and 37%; Rise HR [30]: inactive; Rise HR [31]: inactive; Decrease in blood pressure [23]: inactive; Rise HR [24]: inactive; Decrease in blood pressure [21]: 42%
Cl.NS(=O)(=O)N[C@@H]1CCN2CCc3ccccc3[C@@H]2C1 | inactive | 50 | 48 |  |  |  | Rise HR [16]: 24%; Decrease in blood pressure [32]: inactive; Decrease in blood pressure [33]: inactive; Rise HR [19]: inactive; Rise HR [2]: 24%
